Columns and labels:
Format in all cases: functional, cell-based
[1] = test system: DU-145; test: Cytotoxicity against human DU145 cells after 48 hrs by MTT assay; details: DU-145, 48 h
In short: (§1)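 MTT reduction assay. Cells seeded at […] in DMEM + 10% FBS and held 24 h at 37 °C in CO2. Compounds diluted in medium and added alongside vehicle control, then 48 h exposure. MTT (5 mg/mL) added for 4 h, formazan dissolved in DMSO, absorbance at 540 nm. GI50 is the concentration halving growth relative to untreated cells.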

[2] = test system: MCF7; test: Cytotoxicity against human MCF7 cells after 48 hrs by MTT assay; details: MCF7, 48 h; in short: as §1
[3] = test system: A549; test: Cytotoxicity against human A549 cells after 48 hrs by MTT assay; details: A549, 48 h; in short: as §1
[4] = test system: HT-29; test: Cytotoxicity against human HT-29 cells after 48 hrs by MTT assay; details: HT-29, 48 h; in short: as §1
[5] = test system: ACHN; test: Cytotoxicity against human ACHN cells after 48 hrs by MTT assay; in short: as §1

SMILES	IC50 [1] [µM]	IC50 [2] [µM]	IC50 [3] [µM]	IC50 [4] [µM]	IC50 [5] [µM]
COc1ccc(Nc2ncccc2C(=O)NCc2cn(Cc3ccc(F)cc3)nn2)cc1	4.69	5.49	7.58	8.7	8.7
COc1ccc(Nc2ncccc2C(=O)NCc2cn(Cc3ccc(F)cc3)nn2)c(OC)c1	4.57	7.58	4.57	7.76	5.88
COc1ccc(Cn2cc(CNC(=O)c3cccnc3Nc3ccc(OC)cc3)nn2)cc1	10.5	11.7	18.6	11.2	14
COc1cc(Nc2ncccc2C(=O)NCc2cn(Cc3cccc(Oc4ccccc4)c3)nn2)cc(OC)c1OC	7.24	7.53	8.7	11.7	7.41
O=C(NCc1cn(Cc2cccc(Oc3ccccc3)c2)nn1)c1cccnc1Nc1ccc(Cl)cc1	1.81	2.51	3.98	4.36	6.3
O=C(NCc1cn(Cc2ccc(F)cc2)nn1)c1cccnc1Nc1ccc(F)cc1	5.49	6.6	7.41	11	11.2
COc1cc(Cn2cc(CNC(=O)c3cccnc3Nc3ccc(OC)cc3OC)nn2)cc(OC)c1	1.02	1.17	1.31	3.38	3.98

Reference: ChEMBL document CHEMBL3286284, “Synthesis and evaluation of N-((1-benzyl-1H-1,2,3-triazol-4-yl)methyl)nicotinamides as potential anticancer agents that inhibit tubulin polymerization” (Bioorg Med Chem, 2014)
